Assay outcomes deposited in PubChem by several laboratories.
NR2E3 ag-1 = NR2E3 agonists in two-hybrid cells, primary screen, cell-based, luminescence, CHO-S, Gal4-NCOR/VP16-NR2E3; Photoreceptor-specific nuclear receptor (Homo sapiens), Q9Y5X4; luciferase; inhibition of corepressor binding, % at 3.98 µM; actives 0.35% (n = 360,000); AID 602229, 2012;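 active = inhibition above the mean of all tested compounds plus 3 SD, cut at about 70% in these data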;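 note: 0% = DMSO with NR2E3 transfected cells and 100% = cells lacking NR2E3 construct; higher means lower luciferase signal from less NR2E3 corepressor binding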
NR2E3 ag-2 = inhibitors of NR2E3-RetCOR corepressor binding, primary screen, NR2E3 agonist project, biochemical, TR-FRET, GST-NR2E3, biotin-RetCOR; Photoreceptor-specific nuclear receptor (Homo sapiens), Q9Y5X4; 1536-well; inhibition of corepressor binding, % at 4.78 µM; actives 0.12% (n = 320,000); AID 2300, 2010;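 active = percent inhibition above the cutoff of mean plus 3 SD of all tested compounds, set per screening campaign, cut at about 20% in these data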;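 note: 0% = DMSO wells and 100% = biotin wells as full block of FRET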
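System: GST-NR2E3 and biotin-RetCOR proteins; probe or stimulus: 7 nM biotin-RetCOR; doses: compound at 4.8 µM, single dose; schedule: Compound–protein incubation for 5 h at 4 °C; detection: time-resolved FRET; read-out: percent inhibition; controls: biotin wells as high control, 0.6% DMSO wells as low control; format: 1536-well plates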
Neddylation inh = inhibitors of cullin neddylation, primary screen, biochemical, TR-FRET, uHTS, NAE and Ubc12; calls only at 25 µM; actives 0.58% (n = 360,000); AID 651699, 2012; in the data active = inhibition above about 36%
NR1D1 modulator = modulators of Rev-erb alpha DNA binding, primary screen, biochemical, FITC-DNA, fluorescence polarization, uHTS; Nuclear receptor subfamily 1 group D member 1 (Homo sapiens), P20393; Rev-erbα–FITC-DNA binding, 90 min; activity, % at 10 µM; actives 0.79% (n = 370,000); AID 1259318, 2017;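 active = activity above about 14%, limit read from the data; passing the limit was not always enough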;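 note: 0% = DMSO wells with 35 nM protein and 100% = DMSO wells with 750 nM protein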
Target sequence (P20393 whole entry, looked up): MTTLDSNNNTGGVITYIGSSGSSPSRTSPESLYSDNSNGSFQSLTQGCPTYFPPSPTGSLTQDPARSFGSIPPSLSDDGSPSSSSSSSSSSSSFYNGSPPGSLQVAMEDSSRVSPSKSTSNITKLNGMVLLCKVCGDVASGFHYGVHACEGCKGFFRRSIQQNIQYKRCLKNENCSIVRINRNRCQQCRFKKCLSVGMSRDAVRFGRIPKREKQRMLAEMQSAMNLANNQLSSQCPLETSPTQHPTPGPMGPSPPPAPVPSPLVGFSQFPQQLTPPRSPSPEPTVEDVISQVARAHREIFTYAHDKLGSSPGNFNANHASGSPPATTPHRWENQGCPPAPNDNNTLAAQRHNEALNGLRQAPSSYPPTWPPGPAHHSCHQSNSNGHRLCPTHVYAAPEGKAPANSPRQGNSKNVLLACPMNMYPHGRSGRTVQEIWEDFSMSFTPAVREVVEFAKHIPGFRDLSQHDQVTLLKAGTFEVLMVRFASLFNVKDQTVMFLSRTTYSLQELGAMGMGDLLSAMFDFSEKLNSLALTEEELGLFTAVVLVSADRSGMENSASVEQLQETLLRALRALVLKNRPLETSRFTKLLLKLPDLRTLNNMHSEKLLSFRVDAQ
PG9 Ab binder = binders of HIV-1 gp120 antibody PG9, primary screen, biochemical, TR-FRET. HIV-1 gp120 / PG9 antibody interaction. TR-FRET gp120-PG9 antibody binding. inhibition, % at 6.7 µM. actives 0.43% (n = 360,000); in the data active = inhibition above about 8.5%
Rev-erbA confirm = modulators of Rev-erb alpha DNA binding, confirmation, biochemical, FITC-DNA, fluorescence polarization, single point. activation, % at 25 µM. 90 min. actives 61% (n = 3,000). AID 1259319, 2017. shares compounds with NR1D1 modulator;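 active = activation at or above a set limit, or at least 3 SD above the negative control mean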;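 note: 0% = 35 nM protein with DMSO and 100% = 750 nM protein high control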
RORg DNA counter = modulation of RORgamma DNA binding, dose response, counter-screen for Rev-erb alpha modulator project, biochemical, fluorescence polarization, FITC-DNA | IC50, µM | actives 8% (n = 910) | purified RORgamma protein-FITC-DNA binding | shares compounds with NR1D1 modulator;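 active = Compounds whose fitted half-maximal concentration for disrupting protein-DNA binding is below 10 micromolar; the record names Rev-erb in its text, so the target is in doubt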
Starred values were filed as active, the others as inactive; i = inactive; x = no result shown. In the library only some 2% were active in any assay of this set; here they are far more common.

SMILES	NR2E3 ag-1	NR2E3 ag-2	Neddylation inh	NR1D1 modulator	PG9 Ab binder	Rev-erbA confirm	others
COc1ccc(-c2ccc(-c3noc(-c4ccccc4C)n3)c(OC)n2)cc1	-32	5	i	40*	2	11
C#CCNC(=O)C[C@H]1C[C@@]2(C(=O)OC)C(=C[C@H](C3CCCC3)O[C@@H]2C)N(Cc2ccccc2)C1=O	x	x	x	0	0	x
O=S(=O)(c1ccc(Cl)cc1)N1CCC(O)(CN2CCN(Cc3ccccc3)CC2)CC1	10	4	i	-2	-1	x
CC(C)Cc1csc(NC(=O)c2ccccc2Cl)c1C(=O)O	-2	0	i	-1	-1	x
CC(C)c1nnc(NC(=O)c2nc(S(=O)(=O)Cc3ccc(F)cc3)ncc2Cl)s1	24	5	i	-2	0	x
Cc1ccc(C(=O)OCC(=O)Nc2ccc(C)c(S(=O)(=O)N3CCCCC3)c2)o1	0	x	i	-1	0	x
O=C(c1ccc2c(c1)OCO2)C1CCCN(Cc2ccc(OC(F)F)cc2)C1 (stereo not given)	7	-3	i	0	-1	x
COc1ccc(-n2c(COc3ccc(Cl)cc3)nnc2SCC(=O)c2ccc(-c3ccccc3)cc2)cc1	x	x	x	22*	x	2
Cc1cc(N2CCOCC2)n2nc(C(F)(F)F)c(-c3ccccc3)c2n1	14	x	i	28*	0	-2
N=C1C(c2nc3ccccc3s2)=C(O)CN1C1CCCCC1	-32	1	i	20*	-2	11
CCc1nnc(NC(=O)CSc2nc3c(cc2C#N)CCC3)s1	-136	-2	i	29*	1	31*
CCCCNc1ccc2c3c(cccc13)C(=O)N(CCCC)C2=O	-1	x	i	108*	2	128*	RORg DNA counter=>40
CCN(CC)C(=O)CSc1nnc2nnc3cc(OC)ccc3n12	-12	1	i	21*	-1	10
Cc1sc(NC(=O)c2oc3ccccc3c2C)c(C#N)c1C	-19	-3	i	226*	x	283*
O=C(Nc1c(-c2ccccc2)nc2ncccn12)c1ccc(F)cc1	x	x	x	-1	x	x
CCOC(=O)c1c(-c2ccc(C)cc2)csc1NC1=NS(=O)(=O)c2ccccc21	5	7	i	37*	-1	20*
Cc1cc2cc(C)c(NCCNC(=O)c3cccs3)nc2cc1C	14	-3	i	21*	-3	-7
O=C(NC1CCCCN(Cc2cccc(C(F)(F)F)c2)C1=O)c1ccc(Cl)cc1 (stereo not given)	x	x	x	-5	x	x
CCCCCc1nc2c(c(=O)c3ccccc3n2C)c(=O)n1Cc1ccc(OC)cc1	-12	0	i	67*	1	34*	RORg DNA counter=>40
COCCN1CCN(c2c(C)c(C)nc3cc(-c4cccc(OC)c4)nn23)CC1	-5	2	i	7	-2	x
COc1ccc2oc(C(=O)OCC(=O)Nc3ccc(NC(C)=O)cc3)c(C)c2c1	-1	-4	i	-6	3	x
COC(=O)Cn1c(=NC(=O)c2ccc(S(=O)(=O)N3CCc4ccccc4C3)cc2)sc2cc(OC)ccc21	-9	3	i	39*	7	2
COc1ccc(OC)c2c1sc(=NC(=O)C1COc3ccccc3O1)n2C (stereo not given)	-13	2	i	29*	-1	21*
CC(C)Oc1ccc(CNC(=O)Cn2c(=O)c3cccn3c3cccnc32)cc1	-14	1	i	1	-2	x
